# From PubChem
# Hep lipid drop = inhibitors of hepatocyte lipid droplet formation, primary screen, imaging, high-throughput imaging, BODIPY stain; 240,000 tested, 0.4% active; inhibition, % at 6.5 µM; AID 1656, 2009; AML12 mouse hepatocytes, oleate lipid droplets;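 active means lipid droplet intensity inhibited by at least 50%, with more than 500 cells counted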
#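 Test system: AML12 hepatocytes (mouse); reagent: oleate loading, 100 µM; dosing: one dose, 6.5 µM compound; incubation: overnight exposure; signal: fluorescence imaging, 20x objective, two fields per well; read-out basis: % inhibition of corrected integrated BODIPY droplet signal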
# TMEM16A act = TMEM16A chloride channel activators or potentiators, primary screen, cell-based, HTS; Anoctamin-1 (Mus musculus), Q8BHY3; HEK293 TMEM16A/YFP-H148Q/I152L, iodide quench fluorescence; hits give low values; B-score at 10 µM; 340,000 tested, 0.3% active; AID 623877, 2012;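 active means fluorescence-ratio B-score plate-corrected deviation score at least 3 library SD below zero, with starting fluorescence score within 5 deviations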;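 further: channel opened by trigger with iodide after compound preincubation; score built on the fluorescence ratio of max minus min over baseline; more negative score means more quench and so TMEM16A activation or potentiation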
# Target sequence (Q8BHY3 whole entry, looked up): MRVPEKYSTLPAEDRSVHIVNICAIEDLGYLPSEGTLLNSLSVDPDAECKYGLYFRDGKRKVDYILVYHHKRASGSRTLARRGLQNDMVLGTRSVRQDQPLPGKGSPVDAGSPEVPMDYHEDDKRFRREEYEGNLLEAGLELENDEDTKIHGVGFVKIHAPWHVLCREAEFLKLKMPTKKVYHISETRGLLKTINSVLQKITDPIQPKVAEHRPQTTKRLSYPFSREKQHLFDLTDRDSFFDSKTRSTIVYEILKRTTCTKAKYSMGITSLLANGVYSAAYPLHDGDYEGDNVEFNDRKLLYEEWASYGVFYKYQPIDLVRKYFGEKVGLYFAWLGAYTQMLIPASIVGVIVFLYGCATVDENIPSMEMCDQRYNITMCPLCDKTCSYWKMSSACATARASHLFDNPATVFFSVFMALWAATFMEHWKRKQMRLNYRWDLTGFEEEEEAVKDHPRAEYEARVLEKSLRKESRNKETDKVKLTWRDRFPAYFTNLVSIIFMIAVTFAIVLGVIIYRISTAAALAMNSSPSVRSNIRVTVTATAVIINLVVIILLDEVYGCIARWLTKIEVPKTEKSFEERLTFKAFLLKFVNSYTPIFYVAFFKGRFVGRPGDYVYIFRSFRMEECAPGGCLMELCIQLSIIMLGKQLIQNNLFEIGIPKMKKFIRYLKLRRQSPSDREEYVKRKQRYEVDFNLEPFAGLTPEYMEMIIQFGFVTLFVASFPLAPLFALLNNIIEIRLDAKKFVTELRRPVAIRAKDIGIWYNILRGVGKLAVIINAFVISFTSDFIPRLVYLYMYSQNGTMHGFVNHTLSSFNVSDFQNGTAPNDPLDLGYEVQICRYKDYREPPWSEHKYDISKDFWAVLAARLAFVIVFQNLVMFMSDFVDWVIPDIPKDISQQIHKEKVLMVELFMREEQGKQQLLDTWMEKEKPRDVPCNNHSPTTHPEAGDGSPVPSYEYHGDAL
# TMEM16A inh = TMEM16A chloride channel inhibitors, primary screen, cell-based, HTS. Anoctamin-1 (Mus musculus), Q8BHY3. HEK293 TMEM16A/YFP iodide influx fluorescence, ionomycin. normalized B-score (activity score, 25-100; higher = stronger inhibition) at 10 µM. 310,000 tested, 1.2% active. AID 588511, 2011;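 active means ratio plate-corrected score three or more library SD toward inhibition, starting fluorescence score within five deviations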;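 further: score derived from kinetic fluorescence span divided by baseline fluorescence per well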
# CHOP inhibitor = inhibitors of CHOP promoter induction, primary screen, cell-based, unfolded protein response, luciferase reporter. 220,000 tested, 3.8% active. inhibition, % at 10 µM. CHO-K1 CHOP-promoter luciferase, tunicamycin-induced, 15-18 h;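 active means compounds that reduced the stress-induced luciferase reporter signal by more than about 70% of percent inhibition, limit read from the data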;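 further: 0% = tunicamycin plus vehicle and 100% = wells without tunicamycin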
# UPR XBP1 act = activators of adaptive XBP1 UPR arm, primary screen, cell-based, CHO-XBP1 luciferase reporter, luminescence, uHTS | IRE1-XBP1 UPR activation; percent of tunicamycin response, DMSO as zero | activation, % at 20 µM | 330,000 tested, 0.33% active | AID 463104, 2010;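 active means versus positive control, 20 µM dose yields 30% or more activation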;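 further: 100% = tunicamycin at 10 µg/mL and 0% = DMSO only wells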
#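 Material: CHO-XBP1 cells stably carrying IRE1-XBP1-driven luciferase reporter | Medium: F12 with 10% serum | Compound dosing: 20 µM single concentration, DMSO 1% | Incubation: Overnight seeding at 37 °C, 6 h compound treatment at 37 °C | Detection: Steady-Glo luminescence read | Read-out basis: % activation of reporter signal versus tunicamycin and DMSO controls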
# CHOP UPR activ = activators of apoptotic CHOP UPR arm, primary screen, cell-based, CHO-CHOP luciferase reporter, luminescence, uHTS. UPR activation; percent of tunicamycin response over DMSO baseline. activation, % at 10 µM. 330,000 tested, 0.34% active. AID 449763, 2010;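 active means at 10 µM dose, activation of 40% or more, normalized to positive control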;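 further: 100% = tunicamycin at 10 µg/mL and 0% = DMSO alone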
#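 measured by = luciferase luminescence | assay system = CHO-CHOP cells, stable luciferase reporter of PERK-eIF2a-CHOP signalling | amount = 500 reporter cells seeded per well | timing = 6 h compound exposure at 37 °C after overnight seeding | controls = positive tunicamycin 10 µg/mL, negative DMSO alone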
# CHOP inh conf = retest of CHOP induction inhibitors, confirmation, cell-based | shares compounds with CHOP inhibitor | CHO-CHOP promoter luciferase reporter, tunicamycin-induced, luminescence | inhibition, % at 10 µM | 2,100 tested, 45% active | AID 504437, 2011;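 active means mean of three repeat readings of reporter signal inhibition above a set limit, cut at about 70% in these data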;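 further: 0% = tunicamycin plus vehicle and 100% = wells lacking tunicamycin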
# * = called active by the depositor; i = inactive; ? = inconclusive; · = no result given. Hits are enriched below; roughly 4.2% of the tested compounds scored in any of these assays.
SMILES,Hep lipid drop,TMEM16A act,TMEM16A inh,CHOP inhibitor,UPR XBP1 act,CHOP UPR activ,CHOP inh conf
CC(C)Cn1c(=O)c2ccccc2c2ccccc2c1=O,-1,i,i,103*,-5,-2,-9
CCCCc1nc2ccccc2c(=O)n1NC(=O)c1c(O)c2ccccc2n(C)c1=O,-1,i,i,98*,2,12,92*
Cc1ccc(-n2sc3ccccc3c2=O)cc1,-2,i,i,106*,-2,15,30
CS(=O)(=O)c1nc(-c2ccco2)cc(C(F)(F)F)n1,·,·,i,111*,-5,-10,122*
COc1cc(-c2nc3ccccc3s2)ccc1O,-3,i,i,15,5,5,·
CSc1ccc(CNc2ccc(C)cc2)cc1,·,i,i,42,1,3,·
Cc1ccc(S(=O)(=O)Nc2ccc(NC(=O)Nc3cccc(C(F)(F)F)c3)cc2)cc1,2,i,i,99*,-1,4,116*
CCOC(=O)c1c(C(C)(C)C)oc2ccc(O)cc12,·,i,i,104*,1,0,106*
O=C(CSc1nnnn1-c1ccc(Cl)cc1)NC(=O)Nc1ccc2c(c1)OCCO2,1,i,i,100*,2,4,51
CC(=O)OCC1O[C@@H](O[C@@H]2C[C@H]3C(C)(C)[C@H](OC(C)=O)CC[C@]3(C)[C@H]3CC[C@]45C[C@]4(CC[C@H]5[C@@H](C)C[C@@H](O)[C@H](O)C(C)(C)O)[C@@]32C)[C@H](O)[C@@H](O)[C@@H]1O (stereo not given in full),3,·,100*,106*,29,5,120*
CCc1cc(-c2n[nH]c(C)c2Oc2ccc(C(C)C)cc2)c(O)cc1O,-21,i,i,113*,0,-2,114*
Cc1ccc(NC(=O)c2c(O)c3ccccc3n(C)c2=O)nc1,·,i,i,97*,23,2,-10
Cc1oc(=O)c(NC(=O)c2cccc(Cl)c2)cc1C(=O)c1ccccc1,·,i,i,104*,16,12,64
O=C(CNC(=O)c1ccc(Cl)cc1Cl)OCc1cn2cc(Br)ccc2n1,·,i,·,·,1,1,·
CC(C)(C)c1ccc(O)c(N=Cc2cc(Br)ccc2O)c1,23,i,i,98*,-11,-5,112*
Cc1ccc(-c2nc(C(Cl)Cl)c3ccccc3n2)cc1,-10,i,i,103*,5,28,100*
Cc1occc1-c1nnc(SCC(=O)Nc2nc3ccccc3s2)o1,3,i,i,-21,0,-3,·
CC(C)(C)C(=O)Cn1ncc(Br)c(Br)c1=O,-3,i,·,104*,·,·,85*
CSCCC1NC2(C(=O)Nc3c(C)cc(Cl)cc32)[C@@H]2C(=O)N(C3CCCC3)C(=O)[C@H]12 (stereo not given in full),·,i,i,104*,-3,1,34
COc1ccc(C(C(=O)NC2CCCCC2)N(C(=O)CCl)c2cccc(Cl)c2)cc1 (stereo not given),?,i,i,106*,·,·,104*
COc1ccc(/C=C(/C(=O)c2cccs2)N2C=CC=CC2=C(C#N)C#N)cc1,-4,-5*,·,105*,·,·,109*
O=C(NCC1CCCO1)c1cn(Cc2ccccc2Cl)nc1-c1ccccc1 (stereo not given),·,i,·,·,-1,0,·
Oc1[nH]c2ccccc2c1N=Nc1ccc(F)cc1,12,i,i,97*,1,0,59
Cc1ccc2nc(NC(=O)C3CCN(S(=O)(=O)c4cc([N+](=O)[O-])ccc4Cl)CC3)sc2c1,6,i,i,97*,4,9,89*
COc1cc(NC(=O)c2ccccc2)c(OC)cc1NC(=O)CN1C(=O)NC2(CCCCC2C)C1=O (stereo not given),·,i,·,·,1,-2,·
SMILES,Hep lipid drop,TMEM16A act,TMEM16A inh,CHOP inhibitor,UPR XBP1 act,CHOP UPR activ,CHOP inh conf
COc1cc(F)ccc1CN1CCC(C(=O)Nc2ccc(Oc3ccccc3)nc2)CC1,-16,i,i,·,-1,0,·
CC(C)(C)NC(=O)Cn1nnc(-c2ccccc2NC(=O)c2ccco2)n1,·,i,i,-1,-1,-1,·
C=CCNc1nc(Cl)nc(Nc2cc(Cl)ccc2OC)n1,4,i,i,·,4,1,·
CCC(=O)NNC(=S)NC(=O)c1ccc(C)cc1,8,i,i,44,2,1,·
COc1ccc(CNc2oc(-c3cccc4ccccc34)nc2C#N)cc1,-10,i,i,97*,0,-2,98*
Cc1ccc(Cn2nc(C)c(NC(=O)c3cc(-c4ccc5c(c4)OCO5)on3)c2C)cc1,·,·,i,106*,-1,2,68
Cc1ccc(COc2ccc(Br)cc2/C=N/O)cc1,·,i,i,110*,3,5,104*
Cc1ccc(C2CC2c2n[nH]c(=S)n2-c2ccc(C)cc2)cc1 (stereo not given),6,i,i,100*,0,-1,0
O=C(O)c1cccc(-c2ccccc2)c1O,·,i,·,·,·,·,·
CC(C)c1ccc(C(C(=O)NC2CCCC2)N(C(=O)c2csnn2)C2CC2)cc1 (stereo not given),-4,i,i,·,-6,-1,·
CCCCc1c(C)nn(-c2nnc3c4ccccc4n(C)c3n2)c1C,·,i,i,107*,3,7,38
Cc1ccc(S(=O)(=O)/N=C(\Sc2ccccc2)c2ccccc2)cc1,·,i,i,107*,11,3,46
Cc1ccc2nc(-c3ccccc3)cc(C(=O)NCC(c3ccco3)N(C)C)c2c1 (stereo not given),·,i,i,·,-3,2,·
CCOC(=O)c1c(NC(=O)CSc2n[nH]c(-c3ccco3)n2)sc(C)c1C,3,i,i,33,2,-1,·
CCCC(=O)Oc1c(S(=O)(=O)c2ccc(C)cc2)c(C)nn1C(C)(C)C,14,i,i,40,-2,0,·
